In ChEMBL document CHEMBL4229410, “Facile construction of fused benzimidazole-isoquinolinones that induce cell-cycle arrest and apoptosis in colorectal cancer cells” (Bioorg Med Chem, 2018):

Key:
[1] = molecular target: MAP kinase-interacting serine/threonine-protein kinase 1 (Homo sapiens, UniProt Q9BUB5); assay: Binding affinity to full length human MKNK1 (M1 to L424 residues) expressed in mammalian expression system by KINOMEscan assay
[2] = molecular target: Serine/threonine-protein kinase pim-1 (Homo sapiens, UniProt P11309); assay: Inhibition of human PIM1 (A15 to K313 residues) expressed in bacterial expression system assessed as residual activity at 5 uM by KINOMEscan assay relative to control
[3] = tested on: HT-29; assay: Induction of apoptosis in human HT-29 cells assessed as late apoptotic cells at 25 uM after 48 hrs by Annexin-V-FITC/propidium iodide staining based flow cytometry (reference value: 4.1%); type: functional
[4] = molecular target: Epidermal growth factor receptor (Homo sapiens, UniProt P00533); assay: Inhibition of partial length human EGFR (R669 to V1011 residues) expressed in bacterial expression system assessed as residual activity at 5 uM by KINOMEscan assay relative to control
[5] = molecular target: Dual specificity mitogen-activated protein kinase kinase 2 (Homo sapiens, UniProt P36507); assay: Binding affinity to full length human MEK2 (M1 to V400 residues) expressed in mammalian expression system by KINOMEscan assay
[6] = molecular target: Serine/threonine-protein kinase B-raf (Homo sapiens, UniProt P15056); assay: Binding affinity to human BRAF (S429 to E741 residues) expressed in mammalian expression system by KINOMEscan assay
[7] = tested on: SW-620; assay: Cell cycle arrest in human SW620 cells assessed as accumulation at G1-phase at 50 uM after 48 hrs by propidium iodide staining based flow cytometry (reference value: 40.56%); type: functional
[8] = molecular target: T1, Serine/threonine-protein kinase pim-3 (Homo sapiens, UniProt Q86V86); assay: Inhibition of human PIM3 (G16 to A317 residues) expressed in bacterial expression system assessed as residual activity at 5 uM by KINOMEscan assay relative to control
[9] = tested on: HT-29; assay: Upregulation of p53 expression in human HT-29 cells after 48 hrs by Western blot analysis; type: functional, cell-based
[10] = molecular target: Proto-oncogene tyrosine-protein kinase Src (Homo sapiens, UniProt P12931); assay: Binding affinity to human SRC (L240 to L536 residues) expressed in bacterial expression system by KINOMEscan assay
[11] = molecular target: T2, Insulin-like growth factor 1 receptor (Homo sapiens, UniProt P08069); assay: Inhibition of human IGF1R (L972 to D1294 residues) expressed in bacterial expression system assessed as residual activity at 5 uM by KINOMEscan assay relative to control
[12] = molecular target: T2, Insulin-like growth factor 1 receptor; assay: Binding affinity to human IGF1R (L972 to D1294 residues) expressed in bacterial expression system by KINOMEscan assay
[13] = molecular target: Aurora kinase A (Homo sapiens, UniProt O14965); assay: Binding affinity to human AURKA (E122 to K401 residues) expressed in mammalian expression system by KINOMEscan assay
[14] = molecular target: Mitogen-activated protein kinase 11 (Homo sapiens, UniProt Q15759); assay: Inhibition of full length human p38beta (M1 to Q364 residues) expressed in bacterial expression system assessed as residual activity at 5 uM by KINOMEscan assay relative to control
[15] = molecular target: T3, Fibroblast growth factor receptor 2 (Homo sapiens, UniProt P21802); assay: Binding affinity to partial length human FGFR2 (D457 to E769 residues) expressed in bacterial expression system by KINOMEscan assay
[16] = tested on: SW-620; assay: Induction of apoptosis in human SW620 cells after 48 hrs by Annexin-V-FITC/propidium iodide staining based flow cytometry; type: functional, cell-based
[17] = molecular target: Angiopoietin-1 receptor (Homo sapiens, UniProt Q02763); assay: Inhibition of human TIE2 (N804 to T1112 residues) expressed in bacterial expression system assessed as residual activity at 5 uM by KINOMEscan assay relative to control
[18] = molecular target: Ribosomal protein S6 kinase alpha-3 (Homo sapiens, UniProt P51812); assay: Inhibition of human N-terminal RSK2 kinase domain 1 (M1 to D394 residues) expressed in mammalian expression system assessed as residual activity at 5 uM by KINOMEscan assay relative to control
[19] = tested on: HT-29; assay: Cell cycle arrest in human HT-29 cells assessed as accumulation at S-phase at 75 uM after 48 hrs by propidium iodide staining based flow cytometry (reference value: 37.82%); type: functional
[20] = molecular target: MAP kinase-interacting serine/threonine-protein kinase 2 (Homo sapiens, UniProt Q9HBH9); assay: Inhibition of human MKNK2 (G63 to S388 residues) expressed in mammalian expression system assessed as residual activity at 5 uM by KINOMEscan assay relative to control
[21] = molecular target: Macrophage colony-stimulating factor 1 receptor (Homo sapiens, UniProt P07333); assay: Inhibition of human CSF1R (I564 to S939 residues) expressed in bacterial expression system assessed as residual activity at 5 uM by KINOMEscan assay relative to control
[22] = tested on: HT-29; assay: Cell cycle arrest in human HT-29 cells assessed as accumulation at S-phase at 25 uM after 48 hrs by propidium iodide staining based flow cytometry (reference value: 37.82%); type: functional
[23] = molecular target: T3, Fibroblast growth factor receptor 2; assay: Inhibition of partial length human FGFR2 (D457 to E769 residues) expressed in bacterial expression system assessed as residual activity at 5 uM by KINOMEscan assay relative to control
[24] = tested on: HT-29; assay: Effect on total 4EBP1 expression in human HT-29 cells up to 75 uM after 48 hrs by Western blot analysis; type: ADME, cell-based; conditions: ht-29, 48 h
In short: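 HT29 or SW620 cells were treated at 0, 25, 50 and 75 μM for 48 h and lysed in RIPA with protease and phosphatase inhibitors. Protein was quantified by BCA. 50 μg lysate was run on 8–15% SDS-PAGE and transferred to PVDF. Blocking was 5% BSA/TBST for 2 h; primary antibodies were applied overnight at 4 °C, then HRP secondary 1 h at room temperature.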

[25] = molecular target: Mitogen-activated protein kinase 10 (Homo sapiens, UniProt P53779); assay: Inhibition of human JNK3 (V28 to Q422 residues) expressed in mammalian expression system assessed as residual activity at 5 uM by KINOMEscan assay relative to control
[26] = molecular target: T1, Serine/threonine-protein kinase pim-3; assay: Binding affinity to human PIM3 (G16 to A317 residues) expressed in bacterial expression system by KINOMEscan assay
[27] = molecular target: Hepatocyte growth factor receptor (Homo sapiens, UniProt P08581); assay: Inhibition of human MET (D1010 to S1367 residues) expressed in bacterial expression system assessed as residual activity at 5 uM by KINOMEscan assay relative to control
[28] = molecular target: Activin receptor type-1B (Homo sapiens, UniProt P36896); assay: Binding affinity to human ACVR1B (S187 to I505 residues) expressed in bacterial expression system by KINOMEscan assay
[29] = molecular target: Aurora kinase A (Homo sapiens) (UniProt O14965); assay: Inhibition of human AURKA (E122 to K401 residues) expressed in mammalian expression system assessed as residual activity at 5 uM by KINOMEscan assay relative to control

CC(C)CN(C(=O)c1cccnc1)c1c2ccccc2c(=O)n2c1[nH]c1ccccc12
Kd [1]: ≥ 5 µM | Activity [2]: 83% | Activity [3]: 8% | Activity [4]: 100% | Kd [5]: ≥ 5 µM | Kd [6]: ≥ 5 µM | Activity [7]: 46.19% | Activity [8]: 100% | Activity [9]: Dose-dependent effect | Kd [10]: ≥ 5 µM | Activity [11]: 100% | Kd [12]: ≥ 5 µM | Kd [13]: ≥ 5 µM | Activity [14]: 100% | Kd [15]: ≥ 5 µM | Activity [16]: Dose-dependent effect | Activity [17]: 88% | Activity [18]: 91% | Activity [19]: 33.33% | Activity [20]: 92% | Activity [21]: 100% | Activity [22]: 37.2% | Activity [23]: 76% | Activity [24]: Non-Toxic | Activity [25]: 95% | Kd [26]: ≥ 5 µM | Activity [27]: 86% | Kd [28]: ≥ 5 µM | Activity [29]: 100%
